# RBBP9 inh: blocks human serine hydrolase RBBP9; AID 1515; recombinant RBBP9, FP-Rh probe fluorescence polarization; O75884; inhibition, % at 7.94 µM; 0.2% of 220,000 active;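 active = inhibition above the campaign mean of all tested compounds plus 3 SD, cut at about 14% in these data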
# Target sequence (O75884 whole entry, looked up): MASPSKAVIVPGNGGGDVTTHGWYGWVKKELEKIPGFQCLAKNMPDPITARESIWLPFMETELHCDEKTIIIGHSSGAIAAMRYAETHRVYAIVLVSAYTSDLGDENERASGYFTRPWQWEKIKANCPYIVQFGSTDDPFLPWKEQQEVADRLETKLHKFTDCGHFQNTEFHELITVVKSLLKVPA
#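 Controls: DMSO-treated enzyme wells and wells lacking RBBP9 | Material: RBBP9 protein | Technique: Fluorescence polarization | Replication: Single well per compound, no replicates | Buffer or medium: Tris-NaCl-Pluronic buffer, pH 8.0 | Timing: 30 min compound preincubation, 45 min probe labeling, 25 °C | Read-out basis: Percent inhibition from mP, scaled between DMSO and no-protein wells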
# GSTO1 inh: blocks human GSTO1 in RBBP9 counter-screen | P78417 | recombinant GSTO1, activity-based probe fluorescence polarization | inhibition, % at 5.96 µM | 1.1% of 300,000 active | AID 1974;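 active = inhibition above the campaign mean inhibition plus 3 SD, cut at about 35% in these data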
# PAD4 FP inh: inhibitors of human PAD4. recombinant PAD4, RCA probe fluorescence polarization. inhibition, % at 6.36 µM. 0.41% of 330,000 active;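 active = percent inhibition above a cutoff equal to the mean of all tested compounds plus 3 SD, cut at about 15% in these data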
# PRMT1 FP inh: PRMT1 (human) inhibition, primary screen | Q99873 | recombinant PRMT1, activity-based probe fluorescence polarization | inhibition, % at 2.79 µM | 1.3% of 370,000 active;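 active = inhibition above about 21% made by adding two undisclosed values, limit read from the data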
# Target sequence (Q99873 whole entry, looked up): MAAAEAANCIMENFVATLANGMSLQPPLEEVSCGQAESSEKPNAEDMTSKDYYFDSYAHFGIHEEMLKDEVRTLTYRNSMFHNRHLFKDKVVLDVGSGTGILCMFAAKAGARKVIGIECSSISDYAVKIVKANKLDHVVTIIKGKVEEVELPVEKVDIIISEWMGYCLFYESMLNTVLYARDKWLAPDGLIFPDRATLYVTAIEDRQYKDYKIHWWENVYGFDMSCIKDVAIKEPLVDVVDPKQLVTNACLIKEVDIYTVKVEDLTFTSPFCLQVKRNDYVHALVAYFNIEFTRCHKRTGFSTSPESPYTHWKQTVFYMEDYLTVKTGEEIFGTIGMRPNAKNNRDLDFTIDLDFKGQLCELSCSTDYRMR
# SIAE inh: blocks human sialic acid acetylesterase; 0.69% of 370,000 active; inhibition, % at 9.66 µM; Q9HAT2; SIAE FP-Rh probe binding, fluorescence polarization; AID 1053197;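 active = inhibition above a cutoff: mean of compounds within the control limits plus 3 SD of those, cut at about 17% in these data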
# GSTO1 confirm: confirmation of human GSTO1 inhibitors; shares compounds with GSTO1 inh; recombinant GSTO1, probe fluorescence polarization; inhibition, % at 5.96 µM; 54% of 2,400 active; AID 2176;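 active = inhibition above the primary screen's cutoff, its mean inhibition plus 3 SD, cut at about 35% in these data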;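 also: loss of polarization as inhibitors block binding of rhodamine sulfonate ester activity probe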
# GSTO1 ABPP inh: inhibitors of recombinant human GSTO1. shares compounds with GSTO1 inh. gel ABPP SE-Rh probe fluorescence. inhibition, % at 1 µM. 30% of 130 active. AID 463110;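 active = inhibition of the enzyme GSTO1 above about 75%, limit read from the data; inactive = inhibition below that limit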
# PAD4 FP conf: PAD4 (human) inhibition, confirmed; shares compounds with PAD4 FP inh; recombinant PAD4, RCA probe fluorescence polarization; inhibition, % at 6.36 µM; 28% of 1,200 active; AID 488796;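 active = mean inhibition across replicates above the hit cutoff set by the earlier primary screen, cut at about 15% in these data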;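 also: inhibitors block active-site labeling by the probe so polarization falls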
# Numbers stand for hits; 0 = inactive; - = no result given. Compounds with a hit are over-represented: about 2.7% of the library has one in this group of screens.
SMILES,RBBP9 inh,GSTO1 inh,PAD4 FP inh,PRMT1 FP inh,SIAE inh,GSTO1 confirm,PAD4 FP conf,others
CCc1ccc(OC)c(S(=O)(=O)Nc2ccc(Cc3ccncc3)cc2)c1,-,0,0,0,0,-,-,
O=C1C(Nc2ccccc2)=C(N2CCCCC2)C(=O)c2ccccc21,0,62,15,0,0,56,0,
CCOc1ccc(C2OC34CCCCC3C(C#N)(C#N)C2(C#N)C(=N)O4)cc1OC (centres undefined),0,39,35,-,-,0,18,
CC(=O)N1CCn2c3c(c(=O)c4cc(C)ccc42)CCC31 (centres undefined),0,73,46,0,0,57,0,
CC(=O)Nc1ccc(NC2=C/C(=N/S(=O)(=O)c3cccs3)c3ccccc3C2=O)cc1,0,87,65,0,0,86,45,
CCN1CCN(C(=S)NC(=O)c2cccs2)CC1,-,0,0,0,0,-,-,
CC(=O)Nc1cccc(-c2cc(C)c3cc4c(cc3n2)OCO4)c1,-,-,-,0,0,-,-,
Cc1cc2c(=Cc3ccc(N(C)C)cc3)c3ccccc3n2[n+]1C,-,-,-,0,0,-,-,
CCCCNC(=S)NNC(=O)c1csc(C)c1,0,0,0,0,0,-,-,
COc1ccc(C(=O)COC(=O)c2ccc(OC)c(OC)c2)cc1OC,0,0,0,0,0,-,-,
CC(C)(C)OC(=O)C[C@@H]1C/C=C\C[C@H](CC(=O)N[C@@H](CO)Cc2ccccc2)C(=O)N[C@H](C(C)(C)C)COC1=O,-,-,0,0,0,-,-,
COc1ccc([C@H]2N[C@]3(CCCN(Cc4ccc(C)cc4)C3=O)[C@H]3C(=O)N(C)C(=O)[C@@H]23)cc1,-,-,-,0,0,-,-,
Cc1ccccc1NC1=C/C(=N\S(=O)(=O)c2cccs2)c2ccccc2C1=O,0,92,70,0,0,88,53,
CCCn1cnc2cc(NCc3ccccn3)ccc21,-,0,0,0,0,-,-,
COc1ccc(CN(C)CC(O)COc2ccc(C(=O)c3ccccc3)cc2)c(OC)c1OC (centres undefined),-,0,0,0,0,-,-,
CC1=NN(c2ccccc2)C(=O)C1N=Nc1cccc(O)c1 (centres undefined),-,0,0,0,0,-,-,
CN(C)c1cc(Cl)c2nonc2c1N,0,60,40,0,0,0,0,
CC(NC(=O)COC(=O)CNC(=O)c1ccc(-c2ccccc2)cc1)c1ccccc1 (centres undefined),-,0,0,0,0,-,-,
O=C1C=C(Nc2ccccc2O)c2ccccc2C1=O,0,72,65,0,0,74,31,
Cc1nn(-c2ccccc2)c2[nH]c(=O)c(CNc3ccc(N4CCOCC4)cc3)cc12,0,39,20,0,0,0,0,
O=C(NCc1ccco1)c1cc(-c2cccnc2)nc2ccccc12,0,37.9,0,0,0,0,-,
O=[N+]([O-])c1cc(Cc2ccccc2)cc(C=Nc2ccc(N3CCOCC3)cc2)c1O,0,69,24,-,-,0,0,
O=S(=O)(NCc1ccccc1)c1ccc(F)cc1Br,-,0,0,0,0,-,-,
N#C/C(=C\c1ccc(N2CCOCC2)c([N+](=O)[O-])c1)c1nc2ccccc2[nH]1,0,0,0,0,0,-,-,
Cn1cc(S(=O)(=O)N2CCC(C(N)=O)CC2)c(=O)n(C)c1=O,0,0,0,0,0,-,-,
SMILES,RBBP9 inh,GSTO1 inh,PAD4 FP inh,PRMT1 FP inh,SIAE inh,GSTO1 confirm,PAD4 FP conf,others
CC1(C)Nc2ccc(O)cc2-c2c1ssc2=S,0,63,41,22,0,0,18,
CC1=NN(Cc2ccccc2)C(=O)C1,0,57,71,0,0,0,0,
COc1ccc(S[C@]2(C(=O)N3CCCC3)CC(=O)N(S(=O)(=O)c3ccc(F)cc3)[C@@H]2c2ccc(OC)cc2)cc1,-,-,-,0,0,-,-,
Cc1ccccc1NC1=C/C(=N\S(=O)(=O)c2ccc(C(=O)O)cc2)c2ccccc2C1=O,-,90,71,0,0,93,58,
O=C(NC1(O)C(=O)c2ccccc2C1=O)c1ccc(C(F)(F)F)cc1,0,84,40,0,0,77,40,
O=C1C(N2CCOCC2)=C(n2nnc3ccccc32)C(=O)c2ccccc21,0,77,23,0,0,84,15,
COc1ccc2nc3ccccc3nc2c1N,0,60,25,0,0,0,0,
COc1ccc(-c2nnn(CC(=O)N3CCN(c4ccc(F)cc4)CC3)n2)cc1,0,0,0,0,0,-,-,
O=C(O)c1ccc(S(=O)(=O)/N=C2\C=C(Nc3ccccc3F)C(=O)c3ccccc32)cc1,-,91,67,0,0,93,65,
O=C(NNC(=S)Nc1cccc(Cl)c1)c1ccccc1OC(F)F,0,0,0,0,0,-,-,
O=C(COC(=O)c1cccc(S(=O)(=O)N2CCCCC2)c1)NCc1ccccc1,-,-,-,0,0,-,-,
O=C(CCl)N(c1ccc(Cl)cc1)c1c[nH]c2ccccc12,0,72,17,0,0,82,34,GSTO1 ABPP inh=0
CC1=NN(c2ccccc2)C(=O)C1,0,72,45,0,0,0,0,
COC(=O)c1sccc1NC(=O)c1cccc(OC)c1,0,0,0,0,0,-,-,
NNC(=O)c1ccc(Cn2cc(Br)cn2)o1,0,0,0,0,0,-,-,
Cc1cc(C)c2c(CN3CCCCC3)cc(=O)oc2c1,-,0,0,0,0,-,-,
COC(=O)[C@@]12C[C@@H](CC(=O)N3CCN(C(=O)C4CC4)CC3)C(=O)N(Cc3ccccc3)C1=CCC(C)(C)C2,-,-,-,0,0,-,-,
COc1ccc(C2C(C#N)=C(N)Oc3c2c(-c2ccccc2)nn3-c2ccccc2)c(OC)c1OC (centres undefined),0,47,25,0,0,0,0,
CCN=C(Nc1ccc2c(c1)OCO2)SC1CC(=O)N(c2ccc(OC)cc2)C1=O (centres undefined),0,0,0,0,0,-,-,
COc1ccc(NS(=O)(=O)c2ccc(NS(=O)(=O)c3cccs3)cc2)c(OC)c1,-,0,0,0,0,-,-,
O=C(CCNC(=O)c1ccc([N+](=O)[O-])cc1)Nc1ccc(Cl)c(S(=O)(=O)N2CCOCC2)c1,-,-,0,0,0,-,-,
COc1ccccc1NC1=C(N2CCCCC2)C(=O)c2ccccc2C1=O,0,73,38,-,-,54,0,
COc1cc(NC(C)CCCN)c2ncccc2c1 (centres undefined),-,47,35,0,0,0,0,
CC(Oc1ccc(Br)cc1)C(=O)N1CCc2ccccc21 (centres undefined),0,0,0,0,0,-,-,
Oc1ccc(N=Cc2ccc(-c3cccs3)s2)cc1,0,82,18,38,45,0,0,
O=C1C(Nc2cccc(O)c2)=C(N2CCCCC2)C(=O)c2ccccc21,0,79,18,0,0,63,0,
COc1ccc(S(=O)(=O)/N=C2\C=C(Nc3ccc(O)cc3)C(=O)c3ccccc32)cc1,-,94,62,0,40,89,58,
CC(=O)Nc1ccc(S(=O)(=O)NCC(=O)NNC(=O)COc2c(C)cccc2C)cc1,-,-,0,0,0,-,-,
N#Cc1c(NC(=O)c2ccc(Br)o2)n(-c2ccccc2)c2nc3ccccc3nc12,0,74,36,0,0,85,20,

# From PubChem BioAssay
